Data reported in ChEMBL document CHEMBL4433220, “Identification of the 2-Benzoxazol-2-yl-phenol Scaffold as New Hit for JMJD3 Inhibition” (ACS Med Chem Lett, 2019).
pIC50: −log10 of the molar value. One block for each molecule: values may come before it. The source made the active and inactive calls. The calls are words filed in the database; no cut-off is given here.

Legend:
[1] = Apparent permeability of the compound in pH 7.4 phosphate buffer solution at 0.5 mM incubated for 24 hrs under gentle shaking condition by HPLC-UV detector based PAMPA assay; assay type: ADME
Summary of the method: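 Parallel artificial membrane permeability assay (PAMPA); apparent permeability (Papp) reported in cm/s.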

A-375 [2] = experiment: Cell cycle arrest in human A375 cells assessed as accumulation at S phase at 40 uM incubated for 24 hrs by propidium iodide staining-based flow cytometry (reference value: 29.56%); assay type: functional
Summary of the method: (§1)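 A375 melanoma cells exposed to compound at 1, 5, 10, 20, 40, 80 or 100 μM for 24 h. Cells were collected, fixed in iced 70% ethanol for 2 h and stained with propidium iodide. Cell-cycle distribution was read by flow cytometry, n = 3. […]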

A-375 [3] = experiment: Antiproliferative activity against human A375 cells incubated for 24 hrs by propidium iodide staining based flow cytometric analysis; settings: A-375, 24 h
A-375 [4] = experiment: Cell cycle arrest in human A375 cells assessed as accumulation at S phase at 20 uM incubated for 24 hrs by propidium iodide staining-based flow cytometry (reference value: 29.56%); assay type: functional; summary of the method: as §1
A-375 [5] = experiment: Cell cycle arrest in human A375 cells assessed as accumulation at G2/M phase at 100 uM incubated for 24 hrs by propidium iodide staining-based flow cytometry (reference value: 10.81%); assay type: functional; summary of the method: as §1
A-375 [6] = experiment: Cell cycle arrest in human A375 cells assessed as accumulation at S phase at 80 uM incubated for 24 hrs by propidium iodide staining-based flow cytometry (reference value: 29.56%); assay type: functional; summary of the method: as §1
[7] = target: T1, Lysine-specific demethylase 6B (Homo sapiens, UniProt O15054); experiment: Inhibition of JMJD3 in human A375 cells assessed as reduction in decrease of the H3K27me2 level at 100 uM incubated for 24 hrs by Western blot analysis; assay type: cell-based
Summary of the method: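 A375 melanoma cells treated with 100 μM compound for 4 and 24 h, then lysed and run on SDS-PAGE. Western blot on nitrocellulose was probed with anti-H3K27me2 antibody.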

A-375 [8] = experiment: Cell cycle arrest in human A375 cells assessed as accumulation at G1 phase at 20 uM incubated for 24 hrs by propidium iodide staining-based flow cytometry (reference value: 59.63%); assay type: functional; summary of the method: as §1
[9] = target: T1, Lysine-specific demethylase 6B; experiment: Inhibition of recombinant human JMJD3 expressed in baculovirus infected Sf9 cells at 25 uM using biotinylated histone H3 peptide as substrate incubated for 15 mins followed by substrate addition and measured after 60 mins by AlphaScreen assay relative to control
Summary of the method: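 JMJD3 demethylase activity measured by AlphaScreen with compound at 25 μM; means ± SEM, n = 3.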

A-375 [10] = experiment: Cell cycle arrest in human A375 cells assessed as accumulation at G2/M phase at 80 uM incubated for 24 hrs by propidium iodide staining-based flow cytometry (reference value: 10.81%); assay type: functional; summary of the method: as §1
A-375 [11] = experiment: Cell cycle arrest in human A375 cells assessed as accumulation at G1 phase at 100 uM incubated for 24 hrs by propidium iodide staining-based flow cytometry (reference value: 59.63%); assay type: functional; summary of the method: as §1
A-375 [12] = experiment: Cell cycle arrest in human A375 cells assessed as accumulation at G1 phase at 40 uM incubated for 24 hrs by propidium iodide staining-based flow cytometry (reference value: 59.63%); assay type: functional; summary of the method: as §1
A-375 [13] = experiment: Cell cycle arrest in human A375 cells assessed as accumulation at S phase at 100 uM incubated for 24 hrs by propidium iodide staining-based flow cytometry (reference value: 29.56%); assay type: functional; summary of the method: as §1
A-375 [14] = experiment: Cell cycle arrest in human A375 cells assessed as accumulation at G2/M phase at 40 uM incubated for 24 hrs by propidium iodide staining-based flow cytometry (reference value: 10.81%); assay type: functional; summary of the method: as §1
A-375 [15] = experiment: Cell cycle arrest in human A375 cells assessed as accumulation at G1 phase at 80 uM incubated for 24 hrs by propidium iodide staining-based flow cytometry (reference value: 59.63%); assay type: functional; summary of the method: as §1
[16] = target: T1, Lysine-specific demethylase 6B; experiment: Inhibition of recombinant human JMJD3 expressed in baculovirus infected Sf9 cells using biotinylated histone H3 peptide as substrate incubated for 15 mins followed by substrate addition and measured after 60 mins by AlphaScreen assay
[17] = target: Lysine-specific demethylase 6A (Homo sapiens, UniProt O15550); experiment: Inhibition of UTX (unknown origin) using histone H3 peptide as substrate incubated for 30 mins followed by substrate addition by AlphaScreen assay
A-375 [18] = experiment: Cell cycle arrest in human A375 cells assessed as accumulation at G2/M phase at 20 uM incubated for 24 hrs by propidium iodide staining-based flow cytometry (reference value: 10.81%); assay type: functional; summary of the method: as §1

T1 sequence (O15054 whole entry): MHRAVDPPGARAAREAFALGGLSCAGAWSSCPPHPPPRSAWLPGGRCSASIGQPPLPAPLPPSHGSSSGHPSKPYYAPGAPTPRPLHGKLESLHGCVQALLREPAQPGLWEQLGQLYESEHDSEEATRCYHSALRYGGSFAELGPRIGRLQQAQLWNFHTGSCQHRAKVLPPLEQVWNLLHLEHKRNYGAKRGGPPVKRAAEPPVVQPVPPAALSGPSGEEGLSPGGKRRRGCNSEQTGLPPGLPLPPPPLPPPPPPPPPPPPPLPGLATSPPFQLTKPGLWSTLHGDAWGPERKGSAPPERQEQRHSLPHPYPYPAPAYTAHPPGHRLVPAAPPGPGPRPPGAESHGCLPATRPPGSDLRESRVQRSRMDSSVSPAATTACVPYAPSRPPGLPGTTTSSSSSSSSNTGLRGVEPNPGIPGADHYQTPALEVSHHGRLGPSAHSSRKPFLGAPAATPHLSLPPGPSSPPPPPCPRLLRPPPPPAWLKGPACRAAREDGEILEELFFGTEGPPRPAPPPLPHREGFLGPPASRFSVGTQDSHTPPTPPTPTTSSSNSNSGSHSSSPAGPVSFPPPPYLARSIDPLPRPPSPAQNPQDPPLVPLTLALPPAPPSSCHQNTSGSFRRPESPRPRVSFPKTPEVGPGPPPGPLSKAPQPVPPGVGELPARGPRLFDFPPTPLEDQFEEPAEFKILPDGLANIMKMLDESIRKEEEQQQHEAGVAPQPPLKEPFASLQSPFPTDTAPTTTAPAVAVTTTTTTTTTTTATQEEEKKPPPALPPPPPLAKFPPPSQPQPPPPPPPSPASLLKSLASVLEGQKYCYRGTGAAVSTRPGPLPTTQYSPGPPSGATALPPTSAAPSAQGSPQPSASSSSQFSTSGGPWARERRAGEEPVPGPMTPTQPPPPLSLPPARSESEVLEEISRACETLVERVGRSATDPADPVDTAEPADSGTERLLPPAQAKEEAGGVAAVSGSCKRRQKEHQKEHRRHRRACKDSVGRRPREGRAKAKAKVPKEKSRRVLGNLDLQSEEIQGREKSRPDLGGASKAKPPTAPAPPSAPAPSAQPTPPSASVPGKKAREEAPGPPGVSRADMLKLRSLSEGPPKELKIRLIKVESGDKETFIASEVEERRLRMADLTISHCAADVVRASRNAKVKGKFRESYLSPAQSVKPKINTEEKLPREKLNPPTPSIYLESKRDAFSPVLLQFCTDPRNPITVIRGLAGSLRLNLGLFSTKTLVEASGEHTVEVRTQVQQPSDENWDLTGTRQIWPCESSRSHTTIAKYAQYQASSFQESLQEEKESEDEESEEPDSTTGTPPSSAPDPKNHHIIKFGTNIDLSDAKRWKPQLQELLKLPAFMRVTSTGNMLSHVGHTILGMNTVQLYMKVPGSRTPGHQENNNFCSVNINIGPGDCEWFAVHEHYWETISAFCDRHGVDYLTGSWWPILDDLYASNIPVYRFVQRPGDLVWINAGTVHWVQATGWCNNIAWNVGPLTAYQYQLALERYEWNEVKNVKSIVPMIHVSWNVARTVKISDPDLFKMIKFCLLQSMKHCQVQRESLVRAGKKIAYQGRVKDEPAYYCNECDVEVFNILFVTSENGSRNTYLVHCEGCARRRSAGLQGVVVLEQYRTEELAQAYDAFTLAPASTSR
Sequence of Lysine-specific demethylase 6A (O15550 whole entry): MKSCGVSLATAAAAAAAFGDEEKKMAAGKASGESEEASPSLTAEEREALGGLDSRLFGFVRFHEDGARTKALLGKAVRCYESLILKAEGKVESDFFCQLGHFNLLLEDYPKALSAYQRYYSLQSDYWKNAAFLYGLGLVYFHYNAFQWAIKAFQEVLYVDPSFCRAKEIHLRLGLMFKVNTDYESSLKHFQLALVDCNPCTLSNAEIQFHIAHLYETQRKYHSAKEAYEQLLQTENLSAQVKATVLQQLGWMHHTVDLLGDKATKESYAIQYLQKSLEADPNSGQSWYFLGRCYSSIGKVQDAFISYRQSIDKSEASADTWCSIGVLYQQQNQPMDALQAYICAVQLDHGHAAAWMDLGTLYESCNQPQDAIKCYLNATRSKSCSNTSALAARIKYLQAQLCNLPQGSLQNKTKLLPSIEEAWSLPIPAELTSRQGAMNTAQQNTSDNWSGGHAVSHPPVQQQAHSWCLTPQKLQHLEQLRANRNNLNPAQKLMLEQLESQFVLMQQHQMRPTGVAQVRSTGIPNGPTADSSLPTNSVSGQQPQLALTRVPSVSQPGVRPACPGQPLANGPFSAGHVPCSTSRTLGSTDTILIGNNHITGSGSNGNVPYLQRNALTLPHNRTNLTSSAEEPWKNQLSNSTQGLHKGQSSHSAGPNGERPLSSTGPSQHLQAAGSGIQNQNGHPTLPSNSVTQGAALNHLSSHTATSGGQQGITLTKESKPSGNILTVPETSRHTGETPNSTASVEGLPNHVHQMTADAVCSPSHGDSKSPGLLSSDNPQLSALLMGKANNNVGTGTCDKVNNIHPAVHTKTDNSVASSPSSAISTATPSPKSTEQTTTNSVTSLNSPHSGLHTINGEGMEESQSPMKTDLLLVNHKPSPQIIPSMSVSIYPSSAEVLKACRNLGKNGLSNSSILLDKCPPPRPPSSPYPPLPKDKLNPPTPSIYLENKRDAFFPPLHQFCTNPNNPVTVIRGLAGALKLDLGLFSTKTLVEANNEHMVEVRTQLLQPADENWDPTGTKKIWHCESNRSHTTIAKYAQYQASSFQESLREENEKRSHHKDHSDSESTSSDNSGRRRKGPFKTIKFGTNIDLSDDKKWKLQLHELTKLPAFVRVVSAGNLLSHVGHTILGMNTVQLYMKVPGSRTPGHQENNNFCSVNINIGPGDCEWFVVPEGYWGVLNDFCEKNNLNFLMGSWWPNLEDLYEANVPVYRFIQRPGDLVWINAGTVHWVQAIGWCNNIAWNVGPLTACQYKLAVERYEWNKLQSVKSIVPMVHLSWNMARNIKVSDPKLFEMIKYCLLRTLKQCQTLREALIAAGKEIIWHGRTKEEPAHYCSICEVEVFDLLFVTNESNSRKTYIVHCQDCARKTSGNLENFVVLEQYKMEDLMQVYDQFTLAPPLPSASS

Compound: Oc1ccccc1-c1nc2ccccc2s1
inhibition [9]: inactive

Compound: Oc1c(F)cc(F)cc1-c1nc2ccccc2o1
inhibition [9]: 20%

Compound: COc1cc2c(cc1-c1nc3ccccc3o1)OCO2
inhibition [9]: inactive

The next lines start with results.

Papp at 24 h, 500 µM [1]: 0.912 ×10⁻⁶ cm/s | pIC50 (A-375 [3]): 4.61 | inhibition [7]: Active | inhibition [9]: 90% | pIC50 [16]: 5.92 | pIC50 [17]: 4.59
Compound: Oc1ccc(O)c(-c2nc3ccccc3o2)c1
Activity (A-375 [2]): 61.05% | Activity (A-375 [4]): 47.57% | Activity (A-375 [5]): 10% | Activity (A-375 [6]): 67.12% | Activity (A-375 [8]): 51.31% | Activity (A-375 [10]): 10.96% | Activity (A-375 [11]): 16.62% | Activity (A-375 [12]): 24.14% | Activity (A-375 [13]): 73.38% | Activity (A-375 [14]): 14.81% | Activity (A-375 [15]): 21.92% | Activity (A-375 [18]): 1.12%

inhibition [9]: 27%
Compound: O=C(O)c1ccc(O)c(-c2nc3ccccc3o2)c1

inhibition [9]: 40%
Compound: Oc1ccccc1-c1nc2ccccc2o1
